Source: PubChem (several laboratories)
Compounds with a hit are over-represented: about 3.9% of the library has one in this group of screens.
HCV NS3 hel inh: inhibitors of Hepatitis C virus NS3 helicase; NS3 helicase DNA unwinding, Cy5 molecular beacon fluorescence; AID 1800; inhibition, % at 10.9 µM; hit rate 0.56% among 290,000;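 active = inhibition above the mean of all tested compounds plus 3 SD, set per campaign, cut at about 35% in these data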;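 note: 0% = DMSO wells and 100% = thioflavine S control wells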
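Test system: hepatitis C virus NS3 helicase domain fragment enzyme. Also added: annealed dual-labelled DNA beacon duplex, ATP-started. Timing: 60 min unwinding reaction at 25 °C after ATP addition. Technique: Cy5 fluorescence. Measure: % inhibition of unwinding.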
HSP90 refold inh: inhibitors of HSP90 luciferase refolding in rabbit reticulocyte lysate; luciferase refolding luminescence, 3 h; inhibition, % at 5.6 µM; hit rate 0.91% among 290,000;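 active = inhibition above the screen-wide mean plus 3 SD, computed separately per campaign, cut at about 16% in these data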;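 note: 0% = DMSO wells and 100% = 60 µM geldanamycin wells; inhibitors lower the luminescence because luciferase stays unfolded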
FID counter: displaces DNA intercalator in HCV helicase counter-screen; DNA fluorescent intercalator displacement, fluorescence; inhibition, % at 7.9 µM; hit rate 0.17% among 290,000; AID 1845; in the data active = inhibition above about 37%;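 note: 0% = vehicle and 100% = reference compound; higher means more ethidium bromide displaced from hairpin DNA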
HSF-1 act: increases HSF-1 driven luciferase reporter signal | hit rate 1.7% among 300,000 | NIH3T3-HGL HSF-1 luciferase reporter, MG132, 8 h; 100% = twice DMSO control signal | activation, % at 9 µM;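 active = mean replicate activation of at least 50% with a set share of replicates each reaching 50%; inconclusive = only one of those two conditions met; inactive = mean below 50% and too few replicates reaching it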;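 note: 0% = median of the neutral control wells and 100% = twice that signal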
HSF1 inh: HSF1 inhibition. hit rate 0.77% among 300,000. activity change, negative = inhibition, % at 7.5 µM (by protocol). NIH3T3-HGL HSE-luciferase, MG132-induced, luminescence 8 h; stronger effect = lower value;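 active = more than half of replicate wells show activity change below -50%, luminescence cut by over half; inconclusive = some wells, but at most half, below -50%; inactive = no replicate well below -50%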;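 note: luciferase reports HSF-1 transcriptional activity via heat shock element; 0% = median of DMSO wells and -100% = zero luminescence signal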
core dimer inh: HCV core protein dimerization inhibition; TR-FRET GST/Flag-core106 dimerization, 1536-well; inhibition, % at 5 µM; hit rate 0.33% among 300,000;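 active = inhibition above the mean of all tested compounds plus 3 SD, set per screening campaign, cut at about 45% in these data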
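Assay system – GST-tagged and Flag-tagged HCV core protein residues 1-106 · Quantity – core106 proteins, GST 13.5 nM and Flag 17 nM · Benchmarks – unlabelled core106 and no-GST-core106 wells · Read-out basis – percent inhibition of core106 dimerization signal · Detection – time-resolved FRET, ex 340 nm, em 617 and 671 nm · Schedule – 4 h at 22.5 °C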
HSP90 confirm: HSP90 inhibition, confirmation assay; shares compounds with HSP90 refold inh; rabbit reticulocyte lysate, luciferase refolding luminescence, 3 h; inhibition, % at 5.9 µM; hit rate 64% among 2,300; AID 1846; in the data active = inhibition above about 18%;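 note: 0% = vehicle wells and 100% = reference inhibitor wells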
luciferase ctr: firefly luciferase inhibition, HSP90 counter-screen | shares compounds with HSP90 refold inh | purified native firefly luciferase, luminescence | inhibition, % at 5.9 µM | hit rate 48% among 2,300;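 active = inhibition above the mean inhibition of all tested sample wells plus 3 SD, cut at about 10% in these data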;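 note: 0% = DMSO with luciferase and 100% = wells lacking luciferase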
Target sequence (P08659 whole entry, looked up): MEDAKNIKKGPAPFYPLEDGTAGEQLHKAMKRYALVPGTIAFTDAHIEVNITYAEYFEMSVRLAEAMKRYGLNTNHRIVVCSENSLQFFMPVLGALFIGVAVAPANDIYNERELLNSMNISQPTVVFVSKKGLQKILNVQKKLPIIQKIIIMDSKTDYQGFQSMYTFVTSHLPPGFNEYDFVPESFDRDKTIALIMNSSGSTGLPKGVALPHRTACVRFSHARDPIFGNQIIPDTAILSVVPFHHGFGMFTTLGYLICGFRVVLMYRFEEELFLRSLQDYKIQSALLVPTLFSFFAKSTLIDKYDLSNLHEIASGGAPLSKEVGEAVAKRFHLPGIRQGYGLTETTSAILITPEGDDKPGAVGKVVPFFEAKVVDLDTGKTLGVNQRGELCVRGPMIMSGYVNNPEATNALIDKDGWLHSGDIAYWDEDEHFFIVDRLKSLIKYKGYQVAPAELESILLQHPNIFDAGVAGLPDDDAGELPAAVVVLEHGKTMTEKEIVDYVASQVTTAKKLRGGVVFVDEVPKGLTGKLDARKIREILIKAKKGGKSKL
Numbers without * were called inactive; ? = inconclusive; / = no result given.

SMILES | HCV NS3 hel inh | HSP90 refold inh | FID counter | HSF-1 act | HSF1 inh | core dimer inh | HSP90 confirm | luciferase ctr
Clc1ccccc1/C=C/c1nc(-c2ccccn2)no1 | -6.0 | 64.0* | -19.0 | -45.7 | -39.5 | 0.1 | 86.0* | 82.9*
C=CCn1c(C)cc(C(=O)COC(=O)[C@@H](NC(=O)c2ccccc2Cl)C(C)C)c1C | 5.8 | 26.6* | -33.2 | -65.7 | -60.5* | 4.0 | 53.7* | 43.1*
COc1cc(/C=N/NC(=O)c2cccc([N+](=O)[O-])c2)ccc1OCc1ccccc1 | 4.6 | 4.5 | -2.9 | 23.5 | 11.4 | 6.9 | / | /
COc1ccc(S(=O)(=O)N2CCN(Cc3cccc(F)c3)CC2)cc1 | / | / | / | -5.2 | -11.8 | 0.0 | / | /
CCOc1ccc(NC(=O)CCNC(=O)Cn2cnc3ccccc3c2=O)cc1 | 10.3 | -2.0 | -7.6 | 1.8 | -1.1 | -8.1 | / | /
CC1CCCCN1C(=S)NCCc1ccccc1 (stereo unspecified) | 3.5 | -0.3 | -4.8 | 25.3 | 12.6 | -3.4 | / | /
Cc1ccccc1NC(=O)c1ccc2c(c1)N(C)CCS2 | -2.3 | -4.7 | -13.6 | 37.9 | 19.2 | -8.7 | / | /
O=C(CSc1ccccc1)NCc1ccccn1 | -0.8 | 3.0 | -6.7 | 5.0 | 0.7 | -7.8 | / | /
CCCc1ccc(OCc2ccc(C(=O)N/N=C/c3cccnc3)o2)cc1 | -0.2 | 36.3* | -38.9 | 13.1 | 17.5 | / | 25.6* | -15.4
Cc1c(-c2ccccc2)oc2c(C(=O)N3CCN(c4ccc([N+](=O)[O-])cc4)CC3)cccc2c1=O | -1.9 | 20.9* | 7.8 | -42.4 | -36.5 | 12.8 | 10.1 | 0.6
O=C(O)CSc1nnc(NC(=O)c2ccc3c(c2)OCO3)s1 | -6.6 | 25.9* | -4.3 | -21.9 | -14.2 | 2.4 | 26.2* | -7.6
COc1ccc(-c2nc3ccccn3c2Cl)cc1 | -4.3 | 23.7* | -19.0 | 19.7 | 10.2 | 6.1 | 46.7* | 30.4*
Cc1csc(NC(=O)C2COc3ccccc3O2)n1 (stereo unspecified) | 4.8 | 46.0* | -0.8 | 38.9 | 16.3 | -2.2 | 62.6* | 56.0*
Cc1ccc(CS(=O)(=O)Cc2ccc(C(=O)NCc3cccs3)o2)cc1 | 2.6 | 0.8 | -24.7 | -11.3 | 3.1 | -4.0 | / | /
CC(=O)Nc1cccc(NC(=O)CSc2ncc(C(=O)Nc3ccc(F)cc3)c(=O)n2C)c1 | / | / | / | -14.8 | 3.7 | -3.1 | / | /
COc1ccc(CCNC(=O)CN(c2ccccc2OC)S(C)(=O)=O)cc1OC | 5.8 | 1.6 | -13.2 | -1.6 | -3.6 | -3.9 | / | /
Cc1cccc(N2CCN(Cc3ccoc3)CC2)c1C | -2.1 | 0.8 | 0.6 | -7.2 | -0.5 | 14.1 | / | /
CCn1c(=O)c(C(=O)Nc2ccccc2)c(O)c2ccccc21 | 5.4 | -2.1 | -6.8 | 6.1 | -6.4 | -2.7 | / | /
c1ccc2c(c1)CC1(CCCC1)n1nnnc1-2 | -1.7 | 18.3* | -2.7 | -5.0 | -5.2 | 1.1 | -0.2 | -4.4
COc1ccc(-c2cc3nnc(-c4ccccc4)nc3s2)cc1 | 2.8 | 21.3* | -2.5 | -59.4 | -46.7 | -2.6 | 44.5* | 43.5*
CC(=O)n1c2c(c3ccccc31)OC(N)=C(C#N)C2c1ccc(C(C)C)cc1 (stereo unspecified) | 9.3 | 19.6* | -10.7 | / | / | 13.2 | 10.2 | 23.7*
COc1ccc(CC(=O)Oc2cc(C)ccc2C)cc1 | -17.7 | 17.3* | -24.0 | 1.2 | -5.9 | -2.0 | -4.6 | -7.1
Cc1nc(OCC(C)C)c2sc3nc4c(cc3c2n1)COC(C)(C)C4 | -0.2 | -2.1 | -11.4 | 29.9 | 1.0 | -1.2 | / | /
O=C(COC(=O)c1cnccn1)c1ccc([N+](=O)[O-])cc1 | 1.8 | 38.2* | 7.2 | 4.7 | -2.2 | -1.3 | 1.1 | -23.5
COc1ccc(OC(=O)Nc2ccc([N+](=O)[O-])cc2OC)cc1 | 7.1 | 20.0* | 3.3 | -40.3 | -30.7 | -2.8 | 0.1 | -13.3
SMILES | HCV NS3 hel inh | HSP90 refold inh | FID counter | HSF-1 act | HSF1 inh | core dimer inh | HSP90 confirm | luciferase ctr
CCOC(=O)N1CCN(C(=O)/C=C/c2ccc(OC)cc2)CC1 | 5.2 | -3.1 | -16.1 | -3.6 | -7.3 | 1.7 | / | /
CCn1nnnc1NCc1ccc(OCc2c(F)cccc2Cl)c(OC)c1 | -0.2 | 1.9 | -18.0 | 40.7 | 3.3 | -4.4 | / | /
O=C1N/C(=N\S(=O)(=O)c2ccccc2)S/C1=C\c1cc([N+](=O)[O-])ccc1O | -9.6 | 53.6* | 2.5 | 6.7 | -5.6 | 8.0 | -1.7 | 0.7
CNc1ccccc1C(C)(C)c1cc(C)[nH]n1 | -0.3 | -2.2 | -12.6 | 7.3 | -0.1 | 4.3 | / | /
Clc1ccc(CSc2nnc(-c3ccc4c(c3)OCO4)o2)cc1 | -1.3 | 1.5 | -10.9 | -6.5 | 3.5 | 0.9 | / | /
Cc1nn(-c2ccccc2)c(Cl)c1/C=N/Nc1ccc(Cl)c(C(=O)O)c1 | 14.9 | 37.9* | -19.1 | -53.2 | -43.4 | 1.9 | 83.7* | 78.3*
Cc1nnc(N2C(=O)C(=O)/C(=C(\O)c3ccc4c(c3)CC(C)O4)C2c2ccccc2)s1 (stereo unspecified) | 8.8 | 26.1* | -45.5 | -42.2 | -29.7 | -0.7 | 17.0* | 25.7*
CCOC(=O)N1CCN(C(=O)c2cc3ccc(OC)cc3[nH]2)CC1 | -6.3 | 7.2 | -31.4 | -9.1 | -5.3 | -10.6 | / | /
O=C(Nc1cccc2ccccc12)NC1Cc2ccccc2C1 | -18.5 | -7.8 | -0.6 | 12.9 | 3.7 | -0.8 | / | /
C=CCNC(=O)c1ccccc1NC(=O)COc1ccccc1 | -5.7 | -0.5 | -7.3 | 39.2 | 4.5 | -5.3 | / | /
Cn1cc(C=C2C(=O)OC3(CCCCC3)OC2=O)c2ccccc21 | 10.8 | -3.6 | -8.0 | -1.2 | -11.4 | 8.2 | / | /
Cc1ccc(C)c(Nc2nc(N)c3ccccc3n2)c1 | -3.3 | 17.3* | 8.3 | -25.5 | -15.2 | -1.2 | 23.2* | 0.8
O=C1CCCCC1Sc1nnc(-c2ccc3c(c2)OCO3)o1 (stereo unspecified) | -1.2 | 75.0* | -15.2 | -41.4 | -33.8 | 1.4 | 93.5* | 78.7*
O=C(Nc1cccc(C(F)(F)F)c1)Nc1ccc(N2CCCC2)c(S(=O)(=O)Nc2ccccc2Cl)c1 | -18.8 | -0.3 | 13.0 | 0.8 | 10.2 | 13.2 | / | /
O=C(CSc1nnc(-c2cccnc2)o1)Nc1ccc(Br)cc1 | 1.2 | 18.2* | -11.2 | 23.7 | 20.6 | -15.4 | -5.4 | -5.8
O=C(CNS(=O)(=O)c1ccc(Br)s1)NCc1ccccc1 | -1.2 | 17.2* | -6.9 | 68.9* | 29.3 | -2.3 | -2.7 | -4.7
O=C(O)c1ccc(N/N=C2/CCCc3ccccc32)cc1 | 7.1 | 18.5* | -8.7 | 5.8 | -0.1 | -4.3 | 1.9 | -5.6
COc1ccc(-c2cc(=O)c3c(O)c(OC)c(O)cc3o2)cc1 | 2.5 | 20.3* | -13.7 | 22.8 | 19.1 | 0.6 | 45.9* | 40.6*
